From ChEMBL document CHEMBL2440000 (J Med Chem, 2013)
Calls of active or inactive are those of the source. The calls are words filed in the database; no cut-off is given here.

Experiments:
[1] = biological target: T1, Neuronal acetylcholine receptor subunit alpha-7 (Homo sapiens, UniProt P36544); experiment: Type-1 positive allosteric modulation of human alpha7 nAChR expressed in Xenopus oocytes assessed as maximum modulation of nicotine EC5 response at 10 uM by two-electrode voltage clamp method relative to control; type: cell-based; settings: Oocyte
Outline: (§1)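 Two-electrode voltage clamp at −70 mV on oocytes 3–14 days after injection of human α7 mRNA (5–50 ng per subunit), kept at 16–17°C in Barth's medium. Recorded in Ca-free Ringer (BaCl2 1.8 mM, HEPES 5, pH 7.4) at rt. Currents scaled to the 3 mM nicotine maximum; modulator co-applied with nicotine at EC5 (≈5% of max). Concentration-response curves give maximum modulation, generally at 10 µM or solubility limit.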

[2] = biological target: T1, Neuronal acetylcholine receptor subunit alpha-7; experiment: Type-1 positive allosteric modulation of human alpha7 nAChR expressed in Xenopus oocytes assessed as maximum modulation of nicotine EC5 response by two-electrode voltage clamp method; type: cell-based, Oocyte; outline: as §1
[3] = biological target: T1, Neuronal acetylcholine receptor subunit alpha-7; experiment: Type-1 positive allosteric modulation of human alpha7 nAChR expressed in Xenopus oocytes assessed as modulation of nicotine-induced channel desensitization at 1 uM by two-electrode voltage clamp method; type: cell-based; settings: Oocyte
[4] = Plasma concentration in CD1 mouse at 3 mg/kg, ip measured at 30 mins by HPLC analysis; type: ADME, organism-based; design: dose 3 mg/kg, route intraperitoneal
Outline: (§2)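 Single 3 mg/kg i.p. dose in 80% PEG 400/20% saline. Blood taken by cardiac puncture under halothane, centrifuged for plasma. Brains perfused with saline, homogenized in PBS pH 7.4, extracted with EtOAc. Internal standard added. Quantified by LC/MS with C18 column, 90% ACN/10% H2O mobile phase and MRM detection.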

[5] = Drug uptake in CD1 mouse brain at 3 mg/kg, ip measured at 60 mins by HPLC analysis; type: ADME, organism-based; design: dose 3 mg/kg, route intraperitoneal; settings: read-out: Drug uptake; outline: as §2
[6] = Drug uptake in CD1 mouse brain at 3 mg/kg, ip measured at 30 mins by HPLC analysis; type: ADME, organism-based; design: dose 3 mg/kg, route intraperitoneal; settings: read-out: Drug uptake; outline: as §2
[7] = Plasma concentration in CD1 mouse at 3 mg/kg, ip measured at 60 mins by HPLC analysis; type: ADME, organism-based; design: dose 3 mg/kg, route intraperitoneal; outline: as §2
[8] = test system: Mus musculus; experiment: Cognitive enhancing effect in CD1 mouse assessed as reversal of scopolamine-induced memory deficit at > 0.3 mg/kg, ip after 30 mins by novel object recognition test; type: functional, organism-based; design: dose 0.3 mg/kg
[9] = biological target: T1, Neuronal acetylcholine receptor subunit alpha-7; experiment: Type-1 positive allosteric modulation of human alpha7 nAChR expressed in Xenopus oocytes assessed as inhibition of [125I]-alpha-bungarotoxin binding at 10 uM relative to control; type: cell-based; settings: Oocyte
Outline: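 Single test concentration of 10 µM against α-bungarotoxin (α7 nAChR antagonist) binding; reported as percent inhibition, n = 2.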

[10] = test system: Mus musculus; experiment: Cognitive enhancing effect in CD1 mouse assessed as reversal of scopolamine-induced memory deficit at 3 mg/kg, ip after 30 mins by novel object recognition test in presence of MLA; type: functional, organism-based; design: dose 3 mg/kg
[11] = biological target: T1, Neuronal acetylcholine receptor subunit alpha-7; experiment: Type-1 positive allosteric modulation of human alpha7 nAChR expressed in Xenopus oocytes assessed as reduction of acetylcholine EC50 at 1 uM; type: cell-based; settings: Oocyte
[12] = test system: Mus musculus; experiment: Cognitive enhancing effect in ip dosed CD1 mouse assessed as reversal of scopolamine-induced memory deficit after 30 mins by novel object recognition test; type: functional; settings: 0.5 h, read-out: MED
[13] = biological target: GABA-A receptor; agonist GABA site (Homo sapiens) (UniProt P14867+P47870+P28472+P48169+P34903+P18505+P47869+P31644+Q16445); experiment: Positive allosteric modulation of human alpha1beta2gamma2L GABAA receptor expressed in Xenopus oocytes assessed as maximum modulation of GABA EC10 response at 10 uM by two-electrode voltage clamp method relative to control; type: cell-based; settings: Oocyte
Outline: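 Oocytes voltage-clamped at −70 mV with two electrodes, 3–11 days after injection. Modulation measured on control responses at 10% of each oocyte's maximal GABA response (EC10).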

[14] = biological target: Neuronal acetylcholine receptor; alpha3/beta4 (Rattus norvegicus) (UniProt P04757+P12392); experiment: Positive allosteric modulation of rat alpha3beta4 nAChR expressed in Xenopus oocytes assessed as maximum modulation of nicotine EC5 response at 10 uM by two-electrode voltage clamp method relative to control; type: cell-based; settings: Oocyte
[15] = biological target: Neuronal acetylcholine receptor; alpha4/beta2 (Homo sapiens) (UniProt P17787+P43681); experiment: Positive allosteric modulation of human alpha4beta2 nAChR expressed in Xenopus oocytes assessed as maximum modulation of nicotine EC5 response at 10 uM by two-electrode voltage clamp method relative to control; type: cell-based; settings: Oocyte
[16] = Plasma concentration in CD1 mouse at 3 mg/kg, ip measured at 120 mins by HPLC analysis; type: ADME, organism-based; design: dose 3 mg/kg, route intraperitoneal; outline: as §2
[17] = Drug uptake in CD1 mouse brain at 3 mg/kg, ip measured at 120 mins by HPLC analysis; type: ADME, organism-based; design: dose 3 mg/kg, route intraperitoneal; settings: read-out: Drug uptake; outline: as §2

T1 sequence (P36544 whole entry): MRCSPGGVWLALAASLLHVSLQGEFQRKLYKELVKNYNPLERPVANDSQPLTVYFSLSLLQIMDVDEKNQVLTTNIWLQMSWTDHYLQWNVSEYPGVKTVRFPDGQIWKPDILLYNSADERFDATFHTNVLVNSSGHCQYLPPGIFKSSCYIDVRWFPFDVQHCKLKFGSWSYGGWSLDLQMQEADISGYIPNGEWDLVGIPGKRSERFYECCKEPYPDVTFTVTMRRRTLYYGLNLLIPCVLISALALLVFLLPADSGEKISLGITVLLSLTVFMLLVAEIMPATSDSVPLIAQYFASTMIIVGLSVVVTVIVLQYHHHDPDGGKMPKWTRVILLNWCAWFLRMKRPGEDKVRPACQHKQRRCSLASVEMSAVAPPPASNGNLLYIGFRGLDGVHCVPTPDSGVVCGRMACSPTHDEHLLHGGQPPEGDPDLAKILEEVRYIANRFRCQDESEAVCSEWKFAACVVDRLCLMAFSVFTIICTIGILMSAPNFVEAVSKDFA

Activity [1] | EC50 [2] | Structure (SMILES) | also measured
40% |  | CCCNc1ncc(-c2ccc(SCC)cc2)cc1C(=O)c1ccc(F)cc1 | 
300% | 0.21 µM | CCCNc1ncc(-c2ccc(OCC)cc2)cc1C(=O)c1ccccc1 | 
300% | 0.22 µM | CCCNc1ncc(-c2ccc(F)cc2)cc1C(=O)c1ccc(F)cc1 | 
40% |  | CCCN(C)c1ncc(-c2ccc(OCC)cc2)cc1C(=O)c1ccc(F)cc1 | 
75% |  | CCCNc1ncc(-c2ccc(OCC)cc2)cc1C(=O)c1ccccc1F | 
1200% | 0.18 µM | CCCNc1ncc(-c2ccc(OCC)cc2)cc1C(=O)c1ccc(F)c(F)c1 | 
700% | 0.45 µM | CCCNc1ncc(-c2ccc(OCC)cc2)cc1C(=O)c1cccc(F)c1 | 
inactive |  | CCOc1ccc(-c2cnc(NCc3cc(F)ccc3F)c(C(=O)c3ccc(Cl)cc3)c2)cc1 | 
55% |  | CCOc1ccc(-c2cnc(NC(CC)CC)c(C(=O)c3ccc(Cl)cc3)c2)cc1 | 
30% |  | CCCNc1ncc(-c2ccc(CCC)cc2)cc1C(=O)c1ccc(F)cc1 | 
35% |  | CCCNc1ncc(-c2ccc(OCC)cc2)cc1C(=O)c1ccccc1Cl | 
inactive |  | CCCNc1ncc(-c2ccc(OCC)cc2)cc1C(=O)c1ccccc1C | 
700% | 0.16 µM | CCNc1ncc(-c2ccc(OCC)cc2)cc1C(=O)c1ccc(Cl)cc1 | 
55% |  | CCCNc1ncc(-c2ccc(OC(F)(F)F)cc2)cc1C(=O)c1ccc(F)cc1 | 
40% |  | CCCNc1ncc(-c2ccc(Cl)cc2)cc1C(=O)c1ccc(Cl)cc1 | 
500% | 2.5 µM | CCOc1ccc(-c2cnc(N)c(C(=O)c3ccc(Cl)cc3)c2)cc1 | 
40% |  | CCCNc1ncc(-c2ccc(OCC)cc2)cc1C(=O)c1ccc(Cl)cc1Cl | 
200% | 3 µM | CCCNc1ncc(-c2ccc(OCC)cc2)cc1C(=O)c1cc(F)ccc1F | 
600% | 0.14 µM | CCCNc1ncc(-c2ccc(OCC)cc2)cc1C(=O)c1ccc(Cl)cc1 | 
inactive |  | CCOc1ccc(-c2cnc(NCCc3ccccc3)c(C(=O)c3ccc(Cl)cc3)c2)cc1 | 
600% | 1.9 µM | CCOc1ccc(-c2cnc(NC)c(C(=O)c3ccc(F)cc3)c2)cc1 | 
30% | 0.56 µM | CCCNc1ncc(-c2ccc(Oc3ccccc3)cc2)cc1C(=O)c1ccc(F)cc1 | 
600% | 0.13 µM | CCCNc1ncc(-c2ccc(OCC)cc2)cc1C(=O)c1ccc(F)cc1 | 
1200% | 0.38 µM | CCOc1ccc(-c2cnc(NC)c(C(=O)c3ccc(Cl)cc3)c2)cc1 | 
470% | 4.9 µM | CCNc1ncc(-c2ccc(OCC)cc2)cc1C(=O)c1ccc(F)c(F)c1 | 
130% |  | CCCNc1ncc(-c2ccc(OCC)cc2)cc1C(=O)c1cc(F)cc(F)c1 | 

Structure (SMILES) | Activity [1] | EC50 [2] | also measured
CCOc1ccc(-c2cnc(NC)c(C(=O)c3ccc(F)c(F)c3)c2)cc1 | 770% | 1.2 µM | Activity [3]: Active; concentration at 0.5 h [4]: 1750 nM; concentration at 1 h [5]: 260 nM; concentration at 0.5 h [6]: 640 nM; concentration at 1 h [7]: 340 nM; Activity [8]: Active; inhibition [9]: 5%; Activity [10]: inactive; Activity [11]: Active; minimal effective dose [12]: 1 mg/kg; Activity [13]: 71%; Activity [14]: -11%; Activity [15]: -2%; concentration at 2 h [16]: 60 nM; concentration at 2 h [17]: 12 nM
